Experimental data from ChEMBL document CHEMBL1156631 (J Med Chem, 2008).
Converted amounts (≈) assume the structure as drawn.

Experiments:
Cannabinoid receptor 1 [1] = biological target: T1, Cannabinoid receptor 1 (Homo sapiens, UniProt P21554); test: Agonist activity at human CB1 receptor expressed in Sf9 cells by GTP-europium binding assay
Outline: (§1)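 Membranes were from Sf9 insect cells cotransfected with CB1 or CB2 plus Gαi3 (Bmax 1.7 pmol/mL). Compound (0.01 nM–10 µM, 1% DMSO final) was added to buffer with Hepes, BSA, 10 mM MgCl2, 150 mM NaCl, 5 µM GDP, 10 nM GTP-europium, saponin and membranes (CB1 4.5 µg/well, CB2 14 µg/well). 100% efficacy was set by 3 µM reference agonist.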

Cannabinoid receptor 2 [2] = biological target: T2, Cannabinoid receptor 2 (Homo sapiens, UniProt P34972); test: Agonist activity at human recombinant CB2 receptor expressed in Sf9 cells by GTP-europium binding assay; outline: as §1
T2 sequence (P34972 whole entry): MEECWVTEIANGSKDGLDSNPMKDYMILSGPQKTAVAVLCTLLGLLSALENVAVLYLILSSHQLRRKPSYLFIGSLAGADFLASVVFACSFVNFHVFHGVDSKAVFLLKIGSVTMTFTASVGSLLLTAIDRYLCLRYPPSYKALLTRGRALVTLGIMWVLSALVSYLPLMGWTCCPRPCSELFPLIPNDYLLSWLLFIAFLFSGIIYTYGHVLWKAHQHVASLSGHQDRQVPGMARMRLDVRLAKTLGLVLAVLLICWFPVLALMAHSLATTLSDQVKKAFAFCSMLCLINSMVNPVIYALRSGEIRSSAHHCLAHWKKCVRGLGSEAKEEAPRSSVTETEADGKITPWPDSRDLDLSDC

Cannabinoid receptor 1 [3] = biological target: T1, Cannabinoid receptor 1; test: Agonist activity at human recombinant CB1 receptor expressed in Sf9 cells by GTP-europium binding assay relative to CP-55940
Outline: (§2)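 Membranes were from Sf9 insect cells cotransfected with CB1 or CB2 plus Gαi3 (Bmax 1.7 pmol/mL). Compound (0.01 nM–10 µM, 1% DMSO final) was added to buffer with Hepes, BSA, 10 mM MgCl2, 150 mM NaCl, 5 µM GDP, 10 nM GTP-europium, saponin and membranes (CB1 4.5 µg/well, CB2 14 µg/well). Incubation was 45 min at room temperature, then filtration and washing, with fluorescence read at 615 nm. 100% efficacy was set by 3 µM reference agonist.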

Cannabinoid receptor 2 [4] = biological target: T2, Cannabinoid receptor 2; test: Agonist activity at human recombinant CB2 receptor expressed in Sf9 cells by GTP-europium binding assay relative to CP-55940; outline: as §2
Cannabinoid receptor 1 [5] = biological target: T1, Cannabinoid receptor 1; test: Agonist activity at human recombinant CB1 receptor expressed in CHO-K1 cells assessed as inhibition of forskolin-stimulated intracellular cAMP level; assay type: functional, cell-based
Outline: (§3)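 CHO-K1 cells stably expressing human or rat CB1 or CB2 were used. Compounds were diluted from DMSO into HBSS/HEPES/BSA buffer containing 60 µM forskolin, then combined with 5000 cells/well plus Alexa647 anti-cAMP antibody, 1 h at room temperature. A biotinylated-cAMP detection mix was added for another 1 h.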

Cannabinoid receptor 2 [6] = biological target: T2, Cannabinoid receptor 2; test: Agonist activity at human recombinant CB2 receptor expressed in CHO-K1 cells assessed as inhibition of forskolin-stimulated intracellular cAMP level; assay type: functional, cell-based; outline: as §3
Cannabinoid receptor 1 [7] = biological target: T1, Cannabinoid receptor 1; test: Agonist activity at human recombinant CB1 receptor expressed in CHO-K1 cells assessed as inhibition of forskolin-stimulated intracellular cAMP level relative to CP-55940; assay type: functional, cell-based
Outline: (§4)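 CHO-K1 cells stably expressing human or rat CB1 or CB2 were used. Compounds were diluted from DMSO into HBSS/HEPES/BSA buffer containing 60 µM forskolin, then combined with 5000 cells/well plus Alexa647 anti-cAMP antibody, 1 h at room temperature. A biotinylated-cAMP detection mix was added for another 1 h. Emission at 665 nm gave concentration-response curves and EC50; Emax is expressed as a percentage of the reference agonist maximum.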

Cannabinoid receptor 2 [8] = biological target: T2, Cannabinoid receptor 2; test: Agonist activity at human recombinant CB2 receptor expressed in CHO-K1 cells assessed as inhibition of forskolin-stimulated intracellular cAMP level relative to CP-55940; assay type: functional, cell-based; outline: as §4
Cannabinoid receptor 1 [9] = biological target: Cannabinoid receptor 1 (Rattus norvegicus, UniProt P20272); test: Agonist activity at rat recombinant CB1 receptor expressed in CHO-K1 cells assessed as inhibition of forskolin-stimulated intracellular cAMP level; assay type: functional, cell-based; outline: as §3
Cannabinoid receptor 1 (Rattus norvegicus, UniProt P20272), sequence (P20272 whole entry): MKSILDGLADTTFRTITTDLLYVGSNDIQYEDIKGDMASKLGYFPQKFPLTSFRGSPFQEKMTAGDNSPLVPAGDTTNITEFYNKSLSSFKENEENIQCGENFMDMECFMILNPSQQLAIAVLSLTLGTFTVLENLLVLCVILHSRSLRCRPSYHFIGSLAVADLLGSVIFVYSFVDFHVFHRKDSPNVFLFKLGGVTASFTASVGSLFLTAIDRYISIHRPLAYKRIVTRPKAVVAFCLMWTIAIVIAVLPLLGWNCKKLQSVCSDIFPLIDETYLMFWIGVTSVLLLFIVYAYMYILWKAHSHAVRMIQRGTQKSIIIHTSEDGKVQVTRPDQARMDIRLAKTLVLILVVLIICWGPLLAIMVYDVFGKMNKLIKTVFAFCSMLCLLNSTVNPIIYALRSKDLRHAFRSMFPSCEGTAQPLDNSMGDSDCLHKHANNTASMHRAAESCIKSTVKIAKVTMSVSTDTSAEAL

Cannabinoid receptor 2 [10] = biological target: T3, Cannabinoid receptor 2 (Rattus norvegicus, UniProt Q9QZN9); test: Agonist activity at rat recombinant CB2 receptor expressed in CHO-K1 cells assessed as inhibition of forskolin-stimulated intracellular cAMP level; assay type: functional, cell-based; outline: as §4
T3 sequence (Q9QZN9 whole entry): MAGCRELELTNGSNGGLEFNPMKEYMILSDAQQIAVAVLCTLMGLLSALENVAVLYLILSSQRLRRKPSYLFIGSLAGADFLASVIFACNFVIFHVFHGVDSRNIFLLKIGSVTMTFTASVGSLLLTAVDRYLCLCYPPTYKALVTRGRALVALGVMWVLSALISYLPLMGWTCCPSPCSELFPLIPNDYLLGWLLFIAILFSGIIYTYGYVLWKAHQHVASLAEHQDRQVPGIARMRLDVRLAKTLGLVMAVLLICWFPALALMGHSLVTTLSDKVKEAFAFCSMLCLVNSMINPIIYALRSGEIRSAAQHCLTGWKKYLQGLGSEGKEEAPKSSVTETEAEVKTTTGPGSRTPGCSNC

[11] = biological target: Cannabinoid receptor 1 (Rattus norvegicus) (UniProt P20272); test: Agonist activity at rat recombinant CB1 receptor expressed in CHO-K1 cells assessed as inhibition of forskolin-stimulated intracellular cAMP level relative to CP-55940; assay type: functional, cell-based; outline: as §4
Cannabinoid receptor 1 (Rattus norvegicus), sequence (P20272 whole entry): as the sequence (P20272 whole entry) above

[12] = biological target: T4, Cannabinoid receptor 2 (Rattus norvegicus) (UniProt Q9QZN9); test: Agonist activity at rat recombinant CB2 receptor expressed in CHO-K1 cells assessed as inhibition of forskolin-stimulated intracellular cAMP level relative to CP-55940; assay type: functional, cell-based; outline: as §4
T4 sequence (whole entry): T3 sequence (Q9QZN9 whole entry)

[13] = Solubility in simulated intestinal fluid; assay type: physicochemical; details: read-out: Stability
[14] = Metabolic stability in human liver microsomes; assay type: ADME, Microsome; details: read-out: Stability
[15] = Metabolic stability in rat liver microsomes; assay type: ADME, Microsome; details: read-out: Stability
[16] = Cmax in rat at 10 mg/kg, po; assay type: ADME, organism-based; parameters: dose 10 mg/kg, route oral; details: in vivo
[17] = (§5) AUC in rat at 10 mg/kg, po; assay type: ADME, organism-based, Plasma; parameters: dose 10 mg/kg, route oral; details: plasma
[18] = (§6) Oral bioavailability in rat at 10 mg/kg; assay type: ADME, organism-based; details: in vivo
[19] = Half life in rat at 10 mg/kg, po; assay type: ADME, organism-based; parameters: dose 10 mg/kg, route oral; details: in vivo
Cannabinoid receptor 2 [20] = biological target: T2, Cannabinoid receptor 2; test: Binding affinity to CB2 receptor
Cannabinoid receptor 1 [21] = biological target: T1, Cannabinoid receptor 1; test: Binding affinity to CB1 receptor
Rattus norvegicus [22] = test: Oral bioavailability in rat; assay type: ADME, organism-based; details: in vivo
Rattus norvegicus [23] = test: Clearance in rat at 0.5 mg/kg, iv; assay type: ADME, organism-based; parameters: dose 0.5 mg/kg, route intravenous; details: in vivo
Rattus norvegicus [24] = test: as §5; assay type: ADME, organism-based, Plasma; parameters: dose 10 mg/kg, route oral; details: in vivo
Rattus norvegicus [25] = test: as §6; assay type: ADME, organism-based; details: in vivo

T1 sequence (P21554 whole entry): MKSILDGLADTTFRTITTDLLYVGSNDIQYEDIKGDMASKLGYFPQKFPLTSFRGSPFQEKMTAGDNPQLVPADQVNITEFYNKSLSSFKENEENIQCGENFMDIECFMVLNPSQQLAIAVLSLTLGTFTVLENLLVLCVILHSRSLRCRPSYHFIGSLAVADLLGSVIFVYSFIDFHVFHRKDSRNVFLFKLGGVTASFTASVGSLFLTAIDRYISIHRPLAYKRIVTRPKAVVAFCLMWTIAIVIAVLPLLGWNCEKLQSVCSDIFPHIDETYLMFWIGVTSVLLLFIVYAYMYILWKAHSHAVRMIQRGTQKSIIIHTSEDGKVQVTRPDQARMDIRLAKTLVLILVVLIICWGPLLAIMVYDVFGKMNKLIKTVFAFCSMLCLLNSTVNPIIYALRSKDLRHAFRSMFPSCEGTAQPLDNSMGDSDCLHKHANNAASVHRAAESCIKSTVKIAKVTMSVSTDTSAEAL

SMILES | EC50 (Cannabinoid receptor 1 [1]) | EC50 (Cannabinoid receptor 2 [2]) | Emax (Cannabinoid receptor 1 [3]) | Emax (Cannabinoid receptor 2 [4]) | EC50 (Cannabinoid receptor 1 [5]) | EC50 (Cannabinoid receptor 2 [6]) | Emax (Cannabinoid receptor 1 [7]) | Emax (Cannabinoid receptor 2 [8]) | EC50 (Cannabinoid receptor 1 [9]) | EC50 (Cannabinoid receptor 2 [10]) | Emax [11] | Emax [12] | solubility [13] | microsomal CLint [14] | microsomal CLint [15] | Cmax [16] | AUC [17] | bioavailability [18] | half-life [19] | also measured
Fc1ccc(-c2noc(CCCNc3cnc4ccc(OC(F)(F)F)cc4c3)n2)c(Cl)c1 | 1100 nM | 0.015 nM | 81% | 110% | 850 nM | 2.3 nM | 78% | 110% | 130 nM | 1.3 nM | 120% | 130% | 49 µg/mL (≈ 105 µM) |  |  |  |  |  |  | 
O=C(CCc1nc(-c2ccc(F)cc2Cl)no1)Nc1cnc2ncc(Cl)cc2c1 | 2300 nM | 3.3 nM | 43% | 110% | > 1000 nM | 0.6 nM | 30% | 97% | 220 nM | 0.4 nM | 100% | 100% |  | < 100 µL/min/mg | < 100 µL/min/mg |  |  |  |  | 
O=C(CCc1nc(-c2ccc(F)cc2Cl)no1)Nc1nnc(N2CCCCC2)s1 | 211 nM | 1.2 nM | 47% | 98% | > 1000 nM | 0.8 nM | 38% | 98% | 220 nM | 1.1 nM | 87% | 98% |  | < 100 µL/min/mg | < 100 µL/min/mg |  |  |  |  | 
Fc1ccc(-c2noc(CCCNc3cnc4ccc(Cl)cc4c3)n2)c(Cl)c1 | 220 nM | 1.7 nM | 51% | 110% | 560 nM | 2.2 nM | 88% | 94% | 77 nM | 1.3 nM | 85% | 90% | 87 µg/mL (≈ 208 µM) |  |  | 8400 ng/mL | 43000 ng·h/mL | < 100% | 5.1 h | 
Cc1ccc2c(=O)c(C(=O)NC3CCCCC3)cn(Cc3ccc(F)cc3)c2n1 |  |  |  |  |  |  |  |  |  |  |  |  |  |  |  |  |  |  |  | Ki (Cannabinoid receptor 2 [20]): 5.5 nM; Ki (Cannabinoid receptor 1 [21]): 15 nM
O=C(CCc1nc(-c2ccc(F)cc2Cl)no1)Nc1ccc(C(F)(F)F)cc1Cl | > 10000 nM | 370 nM |  | 41% |  |  |  |  |  |  |  |  |  |  |  | 100 ng/mL | 460 ng·h/mL | 13% | 1.6 h | 
N#Cc1cc(NC(=O)CCc2nc(-c3ccc(F)cc3Cl)no2)cnc1OCC(F)(F)F | > 10000 nM | 14 nM |  | 110% | > 1000 nM | 31 nM |  | 97% | > 1000 nM | 3.1 nM |  | 100% | 24 µg/mL (≈ 51.1 µM) |  |  | 3400 ng/mL | 21000 ng·h/mL | 36% | 3.1 h | 
CCn1c2ccccc2c2cc(NC(=O)CCc3nc(-c4ccccc4F)no3)ccc21 | > 10000 nM |  |  | 100% | > 1000 nM |  |  | 93% | > 1000 nM | 33 nM |  | 91% | 2 µg/mL (≈ 4.67 µM) | 274 µL/min/mg | 198 µL/min/mg | 100 ng/mL |  |  | 1.6 h | F (Rattus norvegicus [22]): 13%; CL (Rattus norvegicus [23]): 20 mL/min/kg; AUC (Rattus norvegicus [24]): 460 ng·h/mL; F (Rattus norvegicus [25]): 13%
O=C(CCc1nc(-c2ccc(F)cc2Cl)no1)Nc1nc2ccc(OC(F)(F)F)cc2s1 | 1900 nM | 3 nM | 36% | 120% | > 1000 nM | 6.5 nM | 36% | 99% | > 1000 nM | 6.9 nM | 21% | 98% |  | < 100 µL/min/mg | < 100 µL/min/mg |  |  |  |  | 
